Converted amounts (≈) assume the structure as drawn.
Key:
Type in all cases: functional
[1] = tested on: Staphylococcus aureus; experiment: Antibacterial activity against Staphylococcus aureus ATCC 29213 assessed as inhibition of visible bacterial growth incubated for 24 hrs at 37 degC by broth microdilution method; settings: ATCC 29213, 24 h
Method in brief: (§1)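 MICs were determined by broth microdilution against S. aureus strains maintained on Mueller Hinton agar (24 h, 37 °C). Final compound concentrations ranged from 0.39 to 100 μg/mL. Inoculum was 10^5 CFU/mL final per well, incubated 24 h at 37 °C. MIC was the lowest concentration preventing visible growth. Wells were run in triplicate and the experiment was repeated three times.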

[2] = tested on: Helicobacter pylori; experiment: Bactericidal activity against Helicobacter pylori J99 assessed as reduction in viable colony-forming units pre-incubated for 2 hrs followed by incubation at 37 degC under microaerophilic conditions for 72 hrs
Method in brief: (§2)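 H. pylori J99 came from 24 h cultures on Skirrow's medium (microaerobic, 37 °C) and was resuspended in brain heart infusion. Compound at 100 μg/mL final was mixed with 10^6 CFU/mL bacteria and held 2 h at 37 °C. Controls were BHI alone and amoxicillin at 10 μg/mL. Samples were serially 10-fold diluted in warm PBS and plated in triplicate on Skirrow's (72 h, 37 °C, microaerophilic). Kill was log10 CFU/mL (0 h) minus log10 CFU/mL (2 h).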

[3] = tested on: Helicobacter pylori; experiment: Bactericidal activity against Helicobacter pylori J99 assessed as compound concentration causing reduction in viable colony-forming units pre-incubated for 2 hrs followed by incubation at 37 degC under microaerophilic conditions for 72 hrs; method in brief: as §2
[4] = tested on: Staphylococcus aureus; experiment: Antibacterial activity against Staphylococcus aureus isolated from tibial leg ulcer patient assessed as inhibition of visible bacterial growth incubated for 24 hrs at 37 degC by broth microdilution method; method in brief: as §1
[5] = tested on: Staphylococcus aureus; experiment: Antibacterial activity against Staphylococcus aureus isolated from tibial osteomyelitis patient assessed as inhibition of visible bacterial growth incubated for 24 hrs at 37 degC by broth microdilution method; method in brief: as §1
[6] = tested on: Helicobacter pylori; experiment: Bactericidal activity against Helicobacter pylori J99 assessed as reduction in viable colony-forming units pre-incubated for 2 hrs followed by incubation at 37 degC under microaerophilic conditions for 72 hrs relative to initial inoculum; method in brief: as §2

SMILES	MIC [1] [µM]	log10CFU/ml [2]	Activity [3] [µM]	MIC [4] [µM]	MIC [5] [µM]	Activity [6] [%]
COc1cc(O)c2c(O)c3c(c(-c4c(OC)cc5c(c4O)C(=O)c4c(O)cc(C)cc4C5=O)c2c1)CC(C)OC3=O (stereo unspecified)	89.9 (≈ 50 µg/mL)	0.42	179.8	89.9 (≈ 50 µg/mL)	89.9 (≈ 50 µg/mL)	–
COc1cc(O)c2c(O)c3c(c(-c4c(OC)cc5c(c4O)C(=O)c4c(O)cc(C)c(OC)c4C5=O)c2c1)CC(C)OC3=O (stereo unspecified)	10.7 (≈ 6.28 µg/mL)	6	170.6	2.7 (≈ 1.58 µg/mL)	10.7 (≈ 6.28 µg/mL)	>99.9
CC1(C)S[C@@H]2[C@H](NC(=O)[C@H](N)c3ccc(O)cc3)C(=O)N2[C@H]1C(=O)O [AMOXICILLIN]	–	0.51	274	–	–	–
NC[C@H]1O[C@H](O[C@H]2[C@H](O)[C@@H](O[C@H]3O[C@H](CO)[C@@H](O)[C@H](N)[C@H]3O)[C@H](N)C[C@@H]2N)[C@H](O)[C@@H](O)[C@@H]1O [KANAMYCIN]	8.3 (≈ 4.02 µg/mL)	–	–	8.3 (≈ 4.02 µg/mL)	8.3 (≈ 4.02 µg/mL)	–

Reference: ChEMBL document CHEMBL3580550, “Antibacterial Polyketide Heterodimers from Pyrenacantha kaurabassana Tubers” (2015)
